Activity calls are given as the source filed them. The rule behind the calls is not given here.

Assay [1] addresses T1, Gastrin/cholecystokinin type B receptor (Homo sapiens) (UniProt P32239).
T1 sequence (whole entry): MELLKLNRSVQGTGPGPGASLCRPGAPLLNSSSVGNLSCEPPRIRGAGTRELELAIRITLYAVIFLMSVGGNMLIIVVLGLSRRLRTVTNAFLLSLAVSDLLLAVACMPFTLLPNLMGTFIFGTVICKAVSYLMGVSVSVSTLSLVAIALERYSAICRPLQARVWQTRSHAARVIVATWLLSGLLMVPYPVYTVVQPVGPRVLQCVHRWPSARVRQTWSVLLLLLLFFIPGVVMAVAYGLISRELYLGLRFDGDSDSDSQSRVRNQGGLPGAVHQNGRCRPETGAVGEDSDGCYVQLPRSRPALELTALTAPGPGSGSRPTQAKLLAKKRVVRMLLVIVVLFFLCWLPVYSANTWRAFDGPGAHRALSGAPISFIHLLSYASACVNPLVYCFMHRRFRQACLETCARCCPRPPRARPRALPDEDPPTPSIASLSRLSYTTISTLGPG
In words: (§1) Displacement of [125I](R)-1-(3-iodophenyl)-3-(1-methyl-2-oxo-5-phenyl-2,3-dihydro-1Hbenzo[e][1,4]diazepin-3-yl)urea from human CCK2 receptor expressed in CHO cells by gamma spectrometry. In kind it is cell-based. To be noted: tested as the 125I-labelled form. The method, boiled down:
(§2)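 Homologous competition in membranes (5–10 µg protein) from CHO cells expressing human receptor. 10 pM radioligand (about 20,000 cpm) plus cold ligand 0–1 µM in KRH with 0.2% BSA and 0.01% soybean trypsin inhibitor, 1 h at room temperature. Filtration, gamma counting. Ki fitted by LIGAND nonlinear least squares. Duplicate/triplicate, ≥3 independent experiments.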
In general terms: Loss of bound radioactivity is the signal in a displacement assay; it reports binding, not function.

The target in assay [2] is T1, Gastrin/cholecystokinin type B receptor (Homo sapiens). In words: Agonist activity at human CCK2 receptor expressed in CHO cells assessed as stimulation of intracellular calcium response. In kind it is functional, cell-based. An outline of the steps:
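CHO cells stably expressing human receptor, detached non-enzymatically, loaded with 5 μM Fura-2 AM for 30 min at 37 °C in serum-free Ham's F12. About 2 million cells per measurement were stimulated with test ligand (10 pM to 10 μM) at 37 °C. Fluorescence was read with excitation at 340/380 nm and emission at 520 nm over 300 s. Three independent experiments.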
(In general: Calcium assays in cells follow changes in intracellular calcium, usually with a dye or a luminescent sensor.)

Assay [3] has the same target. Kind of assay: Antagonist activity at human CCK2 receptor expressed in CHO cells assessed as inhibition of CCK8-stimulated intracellular calcium response preincubated for 100 seconds before CCK8 challenge. Format: functional, cell-based. The method, boiled down:
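Fura-2 AM-loaded (5 μM, 30 min, 37 °C) CHO cells stably expressing human receptor, about 2 million per measurement. Cells were pre-incubated 100 s with increasing ligand concentrations, then stimulated with CCK-8 (final 10^-9 M) at 37 °C. Ratiometric read-out with excitation at 340/380 nm and emission at 520 nm, collected over 300 s. Means of 3 independent experiments.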

Assay [4] shares this target. In words: Binding affinity to CCK2 receptor in human gastrointestinal stromal tumor in presence of (R)-1-(3-iodophenyl)-3-(1-methyl-2-oxo-5-phenyl-2,3-dihydro-1Hbenzo[e][1,4]diazepin-3-yl)urea. To be noted: tested as the 125I-labelled form.
For assay [5] the target is unchanged. Kind of assay: Binding affinity to CCK2 receptor in human gastrointestinal stromal tumor in presence of CCK8. To be noted: tested as the 125I-labelled form.
Assay [6] has the same target. Kind of assay: Binding affinity to CCK2 receptor in human gastrointestinal stromal tumor in presence of CCK1 antagonist L364718. To be noted: tested as the 125I-labelled form.
Assay [7] shares this target. Kind of assay: Induction of receptor internalization in YFP-tagged human CCK2 receptor expressed in CHO cells at 100 nM after 90 mins. Format: cell-based. An outline of the steps:
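CHO cells stably expressing YFP-tagged receptor, grown ≥48 h on coverslips, bound with 100 nM ligand at 4 °C for 90 min in PBS with 0.08 mM CaCl2 and 0.1 mM MgCl2. After washing, cells were warmed to 37 °C for varying times, fixed in 2% paraformaldehyde, and imaged by confocal microscopy for surface versus internal YFP (ex 488, em >505 nm).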

Assay [8] has the same target. In words: Displacement of [125I]CCK from CCK2 receptor in human medullary thyroid carcinoma assessed as binding density per mg of tissue by autoradiography. To be noted: tested as the 125I-labelled form.
Assay [9] shares this target. Kind of assay: Displacement of [125I]CCK from CCK2 receptor in human muscular layer of gall bladder assessed as binding density per mg of tissue by autoradiography. To be noted: tested as the 125I-labelled form. Format: tissue-based.
Assay [10] concerns the target T2, Gastrin/cholecystokinin type B receptor (Homo sapiens, UniProt P32239).
T2 sequence (P32239 whole entry): T1 sequence (whole entry)
In words: Binding affinity to human CCK2 receptor expressed in CHO cell membrane by saturation binding assay. Format: cell membranes. An outline of the steps:
(§3)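 Membranes (5–10 µg protein) from CHO cells stably expressing human CCK1 or CCK2 receptor, incubated with increasing radioligand in KRH pH 7.4 with 0.2% BSA and 0.01% soybean trypsin inhibitor, 1 h at room temperature. Nonspecific binding taken with 1 µM cold homolog. Filtration, gamma counting. Kd and Bmax fitted in LIGAND.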

For assay [11], the target named is T2, Gastrin/cholecystokinin type B receptor. The description is as §1. In kind it is cell-based. An outline of the steps: as §2
In assay [12] the target is T3, Cholecystokinin receptor type A (Homo sapiens, UniProt P32238).
T3 sequence (P32238 whole entry): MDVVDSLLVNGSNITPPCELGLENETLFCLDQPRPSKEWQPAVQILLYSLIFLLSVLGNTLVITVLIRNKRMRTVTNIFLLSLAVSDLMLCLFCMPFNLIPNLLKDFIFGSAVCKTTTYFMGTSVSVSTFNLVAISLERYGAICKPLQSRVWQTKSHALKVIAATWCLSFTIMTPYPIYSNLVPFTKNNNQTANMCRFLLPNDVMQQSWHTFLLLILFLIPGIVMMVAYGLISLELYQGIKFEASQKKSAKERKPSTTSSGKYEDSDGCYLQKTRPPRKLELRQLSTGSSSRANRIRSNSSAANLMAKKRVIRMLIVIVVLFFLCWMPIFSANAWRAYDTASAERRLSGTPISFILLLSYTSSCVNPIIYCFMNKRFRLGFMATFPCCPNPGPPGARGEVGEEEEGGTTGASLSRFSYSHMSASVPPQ
Kind of assay: biochemical.

Assay [13] addresses T3, Cholecystokinin receptor type A. In words: Binding affinity to human CCK1 receptor expressed in CHO cell membrane by saturation binding assay. In kind it is cell membranes. The method, boiled down:
as §3

`CN1C(=O)[C@@H](NC(=O)Nc2cccc(I)c2)N=C(c2ccccc2)c2ccccc21`: the Activity result in assay [1] and in assay [3] was “Dose-dependent effect” throughout. In addition, in [2], the result was inactive.

On to `CN1C(=O)[C@H](NC(=O)Nc2cccc(I)c2)N=C(c2ccccc2)c2ccccc21`, for which the outcome in assay [4], in assay [5], in [6] and in assay [2] was inactive. The Activity result in [1] and in [3] was “Dose-dependent effect” in each case. Besides, in [7], the outcome was Active. In addition, the Activity (disintegrations/minute) worked out at 602 in [8] and 970 in assay [9].

One may read the Kd as the free concentration of one partner at which half of the binding sites on the other are occupied at equilibrium, for simple one-to-one binding. As a reminder, the Ki is a measure of affinity in units of concentration, obtained from inhibition or displacement. Take `CN1C(=O)[C@H](NC(=O)Nc2cccc([125I])c2)N=C(c2ccccc2)c2ccccc21`: the affinity in [10], expressed as Kd, was 2.95 nM. In addition, the Ki is 537 nM in [11] and 3.72 nM in assay [12].

On to `CN1C(=O)[C@@H](NC(=O)Nc2cccc([125I])c2)N=C(c2ccccc2)c2ccccc21`, for which, in [13], the Kd is 1.15 nM. In addition, the Ki in assay [11] is 1 nM; in assay [12], 174 nM.

Source of the values: ChEMBL document CHEMBL1153361, “Synthesis and in vitro characterization of radioiodinatable benzodiazepines selective for type 1 and type 2 cholecystokinin receptors” (J Med Chem, 2009).
